Test results reported in ChEMBL document CHEMBL1135776, “Benzo- and cyclohexanomazindol analogues as potential inhibitors of the cocaine binding site at the dopamine transporter” (J Med Chem, 2002).

How the values were obtained:
[1] = biological target: T1, Sodium-dependent dopamine transporter (Homo sapiens, UniProt Q01959); assay: Inhibition of [125I]- RTI -55 binding at the Dopamine transporter sites on HEK-hDAT cells; format: cell-based
How it was run: (§1)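 Membranes from HEK293 cells expressing hDAT, hSERT or hNET (about 10–15 μg protein) preincubated 10 min with compound in Krebs-HEPES pH 7.4 containing pargyline, tropolone and ascorbate. Duplicates, two or three experiments; IC50 converted to Ki by Cheng-Prusoff.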

HEK293 [2] = assay: Ability to block the uptake of [3H]- DA(dopamine) in HEK-hDAT cells; format: functional, cell-based; settings: Homo sapiens
HEK293 [3] = assay: Ability to block the uptake of [3H]NE (norepinephrine) in HEK-hNET cells; format: functional, cell-based; settings: Homo sapiens
HEK293 [4] = assay: Ability to block the uptake of [3H]- 5- HT(serotonin) in HEK-hSERT cells; format: functional, cell-based; settings: Homo sapiens
[5] = biological target: T2, Sodium-dependent noradrenaline transporter (Homo sapiens, UniProt P23975); assay: Inhibition of [125I]- RTI -55 binding at the Norepinephrine transporter sites on HEK-hNET cells; format: cell-based
T2 sequence (P23975 whole entry): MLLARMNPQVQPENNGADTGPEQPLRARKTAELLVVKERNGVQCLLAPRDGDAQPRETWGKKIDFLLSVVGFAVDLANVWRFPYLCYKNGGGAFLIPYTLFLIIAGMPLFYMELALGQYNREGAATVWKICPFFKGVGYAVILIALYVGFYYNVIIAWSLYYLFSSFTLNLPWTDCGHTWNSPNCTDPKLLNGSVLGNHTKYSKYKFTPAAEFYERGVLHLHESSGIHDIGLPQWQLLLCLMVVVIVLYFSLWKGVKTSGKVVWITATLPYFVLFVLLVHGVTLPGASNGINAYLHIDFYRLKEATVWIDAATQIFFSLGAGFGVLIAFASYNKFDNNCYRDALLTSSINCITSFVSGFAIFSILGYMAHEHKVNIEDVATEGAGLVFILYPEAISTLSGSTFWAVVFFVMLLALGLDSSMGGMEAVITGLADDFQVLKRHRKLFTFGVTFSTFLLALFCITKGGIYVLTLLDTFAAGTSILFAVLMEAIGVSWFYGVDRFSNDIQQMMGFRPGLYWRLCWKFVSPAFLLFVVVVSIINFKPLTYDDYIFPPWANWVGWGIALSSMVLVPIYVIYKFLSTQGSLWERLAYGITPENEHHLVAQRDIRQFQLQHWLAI
How it was run: as §1, with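 “ascorbate. Then [125I]RTI-55 (40–80 pM final) added, 90 min at 25 °C, filtration. […]” for “ascorbate.”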

[6] = biological target: Sodium-dependent serotonin transporter (Homo sapiens, UniProt P31645); assay: Inhibition of [125I]- RTI -55 binding at the Serotonin transporter sites on HEK-hSERT cells; format: cell-based
Sequence of Sodium-dependent serotonin transporter (P31645 whole entry): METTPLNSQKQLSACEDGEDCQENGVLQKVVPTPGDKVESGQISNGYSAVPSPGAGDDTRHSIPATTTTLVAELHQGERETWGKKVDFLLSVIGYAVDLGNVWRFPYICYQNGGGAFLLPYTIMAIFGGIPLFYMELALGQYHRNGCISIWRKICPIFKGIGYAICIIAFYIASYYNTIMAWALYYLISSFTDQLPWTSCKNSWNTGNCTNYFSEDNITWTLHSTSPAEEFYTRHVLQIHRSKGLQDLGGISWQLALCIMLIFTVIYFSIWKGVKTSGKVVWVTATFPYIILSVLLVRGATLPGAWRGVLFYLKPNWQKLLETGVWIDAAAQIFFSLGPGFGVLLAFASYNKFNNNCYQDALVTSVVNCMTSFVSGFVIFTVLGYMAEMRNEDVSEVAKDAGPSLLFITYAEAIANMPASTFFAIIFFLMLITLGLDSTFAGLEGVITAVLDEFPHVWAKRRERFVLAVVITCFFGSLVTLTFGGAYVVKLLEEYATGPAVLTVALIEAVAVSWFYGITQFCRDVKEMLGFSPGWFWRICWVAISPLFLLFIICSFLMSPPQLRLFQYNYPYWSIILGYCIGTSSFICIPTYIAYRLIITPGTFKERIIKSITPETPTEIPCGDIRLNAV
How it was run: as §1, with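 “ascorbate. Then [125I]RTI-55 (40–80 pM final) added, 90 min at 25 °C, filtration. […]” for “ascorbate.”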

[7] = biological target: Monoamine transporters; Norepinephrine & dopamine (Homo sapiens) (UniProt Q01959+P23975); assay: Selectivity ratio as ratio of IC50 value against NET to that of DAT; format: protein assay
Sequence of Monoamine transporters; Norepinephrine & dopamine (Homo sapiens) (P23975 whole entry, looked up): as the sequence (P23975 whole entry) above
Sequence of Monoamine transporters; Norepinephrine & dopamine (Homo sapiens) (Q01959 whole entry, looked up): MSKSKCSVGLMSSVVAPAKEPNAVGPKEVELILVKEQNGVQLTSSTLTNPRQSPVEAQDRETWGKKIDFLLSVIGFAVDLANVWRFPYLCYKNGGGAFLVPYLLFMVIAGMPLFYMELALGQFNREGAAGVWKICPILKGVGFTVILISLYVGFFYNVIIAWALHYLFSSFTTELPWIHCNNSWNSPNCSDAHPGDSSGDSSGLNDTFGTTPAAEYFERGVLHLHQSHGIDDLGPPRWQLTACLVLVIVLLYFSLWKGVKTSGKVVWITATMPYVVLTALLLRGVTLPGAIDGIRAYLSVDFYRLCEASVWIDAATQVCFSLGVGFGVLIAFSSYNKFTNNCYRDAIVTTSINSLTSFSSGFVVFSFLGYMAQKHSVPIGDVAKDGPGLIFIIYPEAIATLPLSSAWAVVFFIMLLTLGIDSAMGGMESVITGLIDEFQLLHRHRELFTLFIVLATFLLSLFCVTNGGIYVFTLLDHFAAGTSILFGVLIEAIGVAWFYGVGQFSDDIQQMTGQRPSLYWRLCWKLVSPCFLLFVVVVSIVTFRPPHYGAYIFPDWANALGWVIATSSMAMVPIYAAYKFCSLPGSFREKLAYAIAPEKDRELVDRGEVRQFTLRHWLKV

[8] = biological target: Monoamine transporters; serotonin & dopamine (Homo sapiens) (UniProt P31645+Q01959); assay: Selectivity ratio as ratio of IC50 value against SERT to that of DAT; format: protein assay
Sequence of Monoamine transporters; serotonin & dopamine (Homo sapiens) (P31645 whole entry, looked up): as the sequence (P31645 whole entry) above
Sequence of Monoamine transporters; serotonin & dopamine (Homo sapiens) (Q01959 whole entry, looked up): as the sequence (Q01959 whole entry, looked up) above

[9] = Discrimination ratio against NET as ratio of IC50 to that of Ki uptake to NET.; format: functional
How it was run: (§2)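 Ratio of uptake IC50 in transporter-expressing HEK293 cells to [125I]RTI-55 binding Ki at the same human transporter (DAT, SERT or NET). Both were measured in this work: uptake with 20 nM [3H]amine for 10 min at 25 °C, binding for 90 min at 25 °C.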

[10] = Discrimination ratio against SERT as ratio of IC50 to that of Ki uptake to SERT.; format: functional; how it was run: as §2
HEK hDAT [11] = assay: Ratio of the IC50 against DAT in HEK hDAT cells to that of guinea pig striatal membranes.; format: cell-based
HEK hDAT [12] = assay: Ratio of the IC50 against DAT in HEK hDAT cells to that of rat striatal membranes.; format: cell membranes; settings: Membrane
[13] = Ratio of the IC50 against DAT in rat striatal membranes to that of guinea pig striatal membranes.; format: cell membranes; settings: Membrane
[14] = biological target: T1, Sodium-dependent dopamine transporter; assay: (§3) Ratio of the IC50 value of Mazindol to that in guinea pig was determined; format: functional; settings: Cavia porcellus; target entry is the homologue from another species
[15] = Discrimination ratio against DAT as ratio of IC50 to that of Ki uptake to DAT.; format: functional; how it was run: as §2
[16] = as §3; format: functional
[17] = biological target: Sodium-dependent dopamine transporter (Rattus norvegicus, UniProt P23977); assay: Ability to displace [3H]WIN-35428 from dopamine transporter on rat striatal membrane.
Sequence of Sodium-dependent dopamine transporter (Rattus norvegicus, UniProt P23977) (P23977 whole entry): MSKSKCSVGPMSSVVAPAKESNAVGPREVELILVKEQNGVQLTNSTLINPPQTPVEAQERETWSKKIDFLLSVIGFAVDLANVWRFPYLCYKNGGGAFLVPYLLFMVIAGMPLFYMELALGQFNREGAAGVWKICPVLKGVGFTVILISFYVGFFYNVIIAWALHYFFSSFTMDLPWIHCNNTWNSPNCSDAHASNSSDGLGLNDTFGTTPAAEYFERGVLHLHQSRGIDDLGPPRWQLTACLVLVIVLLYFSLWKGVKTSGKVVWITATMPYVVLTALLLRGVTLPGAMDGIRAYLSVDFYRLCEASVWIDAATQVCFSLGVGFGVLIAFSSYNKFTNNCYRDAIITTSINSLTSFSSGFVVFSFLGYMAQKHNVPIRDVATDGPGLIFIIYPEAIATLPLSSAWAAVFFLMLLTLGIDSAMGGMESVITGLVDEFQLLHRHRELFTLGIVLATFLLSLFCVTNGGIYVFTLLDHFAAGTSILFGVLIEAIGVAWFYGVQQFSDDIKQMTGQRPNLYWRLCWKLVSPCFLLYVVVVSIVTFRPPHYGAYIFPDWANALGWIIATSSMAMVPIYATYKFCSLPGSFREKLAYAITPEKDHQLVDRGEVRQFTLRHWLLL
How it was run: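 Rat (male Sprague–Dawley, 200–225 g) striatal membranes in modified Krebs-HEPES pH 7.4; 2.5 mg tissue (wet weight) per tube with 1.5 nM [3H]WIN 35,428. Membranes preincubated 5 min with test compound, then incubated 60 min on ice. Nonspecific binding defined with 0.1 mM cocaine. Filtration over BSA-soaked GF/B filters, scintillation counting; triplicate samples.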

[18] = biological target: T2, Sodium-dependent noradrenaline transporter; assay: Displacement of [125I]RTI-55 from human Norepinephrine transporter expressed in HEK cells; format: cell-based, HEK293
How it was run: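 Membranes from HEK293 cells expressing hNET, about 10–15 μg protein per tube. Compounds diluted from 10 mM DMSO stock, preincubated 10 min, then 40–80 pM [125I]RTI-55 added, 90 min at 25 °C in Krebs-HEPES pH 7.4. […] GF/C filtration; two or three experiments in duplicate; IC50 converted to Ki by Cheng-Prusoff.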

T1 sequence (Q01959 whole entry): as the sequence (Q01959 whole entry, looked up) above

Row | SMILES | Ki [1] | IC50 (HEK293 [2]) | IC50 (HEK293 [3]) | IC50 (HEK293 [4]) | Ki [5] | Ki [6] | Ratio [7] | Ratio [8] | Ratio [9] | Ratio [10] | Ratio [14] | Ratio [15] | also measured
1 | OC1(c2ccc3ccccc3c2)c2ccccc2C2=NCCN21 (stereo not drawn) | 45 nM | 66 nM | 4.5 nM | 1.8 nM | 11 nM | 2.3 nM | 0.24 | 0.05 | 0.4 | 0.8 | 10.4 | 1.5 | Ratio (HEK hDAT [11]): 11; Ratio (HEK hDAT [12]): 1.9; Ratio [13]: 5.7
2 | OC1(c2cccc3ccccc23)c2ccccc2C2=NCCN21 (stereo not drawn) |  |  |  |  |  |  |  |  |  |  | 0.02 |  | 
3 | OC1(c2ccc(Cl)cc2)c2ccccc2-c2nc3ccccc3n21 (stereo not drawn) |  |  |  |  |  |  |  |  |  |  | < 0.02 |  | 
4 | OC1(c2ccc(Cl)cc2)c2cc3ccccc3cc2C2=NCCN21 (stereo not drawn) |  |  |  |  |  |  |  |  |  |  | 1.3 |  | 
5 | OC1(c2ccc3ccccc3c2)c2ccc3ccccc3c2C2=NCCN21 (stereo not drawn) | 2.83 nM | 880 nM | 38 nM | 370 nM | 5.2 nM | 11 nM | 1.9 | 3.9 | 7 | 34 | 13 | 311 | Ratio (HEK hDAT [11]): 0.9; Ratio (HEK hDAT [12]): 0.07; Ratio [13]: 11.6
6 | OC1(c2ccc3c(c2)CCCC3)c2ccccc2C2=NCCN21 (stereo not drawn) |  |  |  |  |  |  |  |  |  |  | < 0.02 |  | 
7 | OC1(c2ccc3ccccc3c2)c2c(c3ccccc3c3ccccc23)C2=NCCN21 (stereo not drawn) |  |  |  |  |  |  |  |  |  |  |  |  | Ratio [16]: <0.02
8 | OC1(c2ccc(Cl)cc2)c2c(c3ccccc3c3ccccc23)C2=NCCN21 (stereo not drawn) |  |  |  |  |  |  |  |  |  |  |  |  | Ratio [16]: <0.02
9 | OC1(c2ccc(Cl)cc2)c2ccccc2C2=NCCN21 (stereo not drawn) [MAZINDOL] |  |  | 4.9 nM | 94 nM | 18 nM | 50 nM |  |  |  |  |  |  | 
10 | OC1(c2ccc(Cl)cc2)c2ccccc2C2=Nc3ccccc3CN21 (stereo not drawn) |  |  |  |  |  |  |  |  |  |  | < 0.02 |  | 
11 | OC1(c2ccc(Cl)cc2)c2ccccc2C2=N[C@@H]3CCCC[C@@H]3N21 (stereo partly drawn) |  |  |  |  |  |  |  |  |  |  | 5.1 |  | 
12 | OC1(c2ccc(Cl)cc2)c2ccc3ccccc3c2C2=N[C@H]3CCCC[C@@H]3N21 (mixture of isomers) |  |  |  |  |  |  |  |  |  |  | < 0.02 |  | 
13 | OC1(c2ccc(Cl)cc2)c2ccc3ccccc3c2C2=NCCN21 (stereo not drawn) | 27.2 nM | 85 nM | 13 nM | 3210 nM | 33.4 nM | 224 nM | 1.2 | 8.2 | 0.4 | 14.3 | 4 | 3.2 | Ratio (HEK hDAT [11]): 2.6; Ratio (HEK hDAT [12]): 1.7; Ratio [13]: 1.5
14 | OC1(c2ccc(Cl)cc2)c2ccccc2C2=N[C@H]3CCCC[C@@H]3N21 (stereo partly drawn) | 152 nM | 63 nM | 323 nM | > 10000 nM | 690 nM | 600 nM | 4.1 | 3.9 | 0.5 | > 17 | 15.8 | 0.4 | IC50 [17]: 34.2 nM; Ratio (HEK hDAT [11]): 56.3; Ratio (HEK hDAT [12]): 4.4; Ratio [13]: 12.7
15 | OC1(c2ccc(Cl)cc2)c2ccccc2C2=NCc3ccccc3CN21 (stereo not drawn) |  |  |  |  |  |  |  |  |  |  | < 0.02 |  | 
16 | OC1(c2ccc(Cl)cc2)c2c(ccc3ccccc23)C2=NCCN21 (stereo not drawn) |  |  |  |  |  |  |  |  |  |  | 0.2 |  | 
17 | OC1(c2ccc(Cl)cc2)c2ccccc2C2=NCCCN21 (stereo not drawn) | 1.7 nM | 3.7 nM | 4.9 nM | 53 nM |  | 39 nM | 10.7 | 22.9 | 0.3 | 1.4 | 10.1 | 2.2 | Ki [18]: 18.2 nM
18 | OC1(c2ccc(Cl)cc2)c2ccc3ccccc3c2C2=NCCCN21 (stereo not drawn) | 2.01 nM | 366 nM | 53 nM | 700 nM | 5.3 nM | 5.5 nM | 2.6 | 2.8 | 10 | 127 | 20.3 | 182 | Ratio (HEK hDAT [11]): 1; Ratio (HEK hDAT [12]): 0.05; Ratio [13]: 17.8
